# RORa activator – activates the human nuclear receptor RORA | 65,000 compounds, 1.5% hits | CHO-K1 Gal4-RORA LBD luciferase reporter, luminescence; percent increase over mock-subtracted basal signal | P35398 | activation, % at 10 µM;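 active means activation above the mean of all tested compounds plus 3 SD, cut at about 49% in these data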;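 further: 0% = DMSO-treated RORA cells and 100% = added signal equal to DMSO minus mock-transfected cells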
# ERa SRC1 pot – enhances coactivator binding to human estrogen receptor alpha | P03372 | TR-FRET ERalpha-LBD/SRC-Cy5 coactivator binding, 2 h; 100 = basal binding, no effect | coactivator binding (% of control), % at 25.6 µM | 86,000 compounds, 1.3% hits; in the data active means activity above about 200%;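 further: binding measured in presence of low estradiol as agonist stimulus; 0% = peptide alone without receptor and 100% = receptor with peptide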
# SF-1 act – activators of human nuclear receptor SF-1 | Q13285 | CHO-K1 Gal4-SF-1 LBD luciferase reporter; % increase over DMSO SF-1-specific signal | activation, % at 10 µM | 65,000 compounds, 1.9% hits | AID 522;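 active means activation above the mean activation of all tested compounds plus 3 SD, cut at about 50% in these data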
#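 Assay system: CHO-K1 cells co-transfected with Gal4 DBD–human SF-1 LBD, 5xGal4 luciferase reporter; doses: 10 µM only; incubation: 20 h compound exposure at 37 °C after 1 h cell settling; signal: luciferase light emission; evaluation: percent activation versus DMSO; repeats: one test per compound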
# ERa coact inh – ER-alpha (human) coactivator binding inhibition; TR-FRET ER-alpha LBD / SRC-1 peptide, estradiol-bound; P03372; 86,000 compounds, 1.7% hits; inhibition, % at 25.6 µM; in the data active means inhibition above about 50%;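 further: 0% = receptor plus peptide control and 100% = peptide only without receptor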
# BAP1 block – inhibitors of human BAP1 deubiquitinase | recombinant BAP1, Ub-AMC hydrolysis fluorescence kinetic; active compounds read low | calls only at 20 µM | 72,000 compounds, 0.48% hits | Q92560;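 active means activity remaining at or below 50% of control, provided the compound also passes the data quality filters; inactive means the rest, including low values that fail the filters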;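 further: 100% = DMSO wells rate and 0% = substrate alone blank rate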
# Target sequence (Q92560 whole entry, looked up): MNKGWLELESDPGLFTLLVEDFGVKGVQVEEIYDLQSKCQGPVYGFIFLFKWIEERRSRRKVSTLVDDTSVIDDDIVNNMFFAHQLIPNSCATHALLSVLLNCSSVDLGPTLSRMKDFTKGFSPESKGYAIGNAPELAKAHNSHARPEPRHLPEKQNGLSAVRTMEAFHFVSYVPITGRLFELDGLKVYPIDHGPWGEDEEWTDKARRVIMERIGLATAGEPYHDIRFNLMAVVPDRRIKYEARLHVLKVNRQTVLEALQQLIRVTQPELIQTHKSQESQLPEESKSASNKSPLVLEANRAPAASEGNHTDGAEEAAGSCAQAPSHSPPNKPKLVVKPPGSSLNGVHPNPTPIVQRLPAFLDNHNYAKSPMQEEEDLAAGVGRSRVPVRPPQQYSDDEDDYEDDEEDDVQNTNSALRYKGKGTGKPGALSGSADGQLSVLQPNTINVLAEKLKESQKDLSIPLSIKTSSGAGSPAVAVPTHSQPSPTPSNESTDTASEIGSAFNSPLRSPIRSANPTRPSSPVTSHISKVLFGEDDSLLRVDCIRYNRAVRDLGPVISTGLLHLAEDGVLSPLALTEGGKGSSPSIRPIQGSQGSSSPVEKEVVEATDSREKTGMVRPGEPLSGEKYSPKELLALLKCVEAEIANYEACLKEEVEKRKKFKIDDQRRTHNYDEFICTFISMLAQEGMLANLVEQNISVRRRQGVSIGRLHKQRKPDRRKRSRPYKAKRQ
# ERb SRC1 inh – ER-beta (human) coactivator binding inhibition. Q92731. inhibition, % at 25.6 µM. TR-FRET ER-beta LBD / SRC1-Cy5 peptide binding; receptor agonist-loaded with 1 µM estradiol. 86,000 compounds, 1.3% hits;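 active means compounds whose percent inhibition of the receptor-coactivator binding signal exceeds about 50% in the single-dose screen, limit read from the data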;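 further: 0% = receptor plus peptide wells without compound and 100% = peptide-only wells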
# The depositor's hits bear a star; i = inactive; . = no result given; [ ] = remark or other dose. This is a sample that favours compounds with a hit; in the whole collection about 5.1% have one here.
SMILES,RORa activator,ERa SRC1 pot,SF-1 act,ERa coact inh,BAP1 block,ERb SRC1 inh
COC(=O)C(C)n1cnc2c(cnn2-c2ccc(Cl)cc2)c1=O (configuration not stated),47,.,53*,.,i,.
COc1cccc(-c2ccc(-c3noc(-c4ccccc4F)n3)c(OC)n2)c1,14,191,-11,22,i,6
COc1cccc(-c2ccc(-c3noc(-c4cccs4)n3)c(OC)n2)c1,.,310*[fluorescence artefact?],.,14,.,17
CCCOC(=O)C1=C(C)NC2=C(C(=O)CC(c3ccccc3)C2)C1c1cccnc1 (configuration not stated),.,.,.,.,i,.
CCCCC(=O)Nc1cccc(-c2cn3ccsc3n2)c1,58*,.,30,.,i,.
CCc1nc(-c2ccc(-c3ccc(OC)cc3)nc2OC)no1,7,114,10,-5,.,-12
CCSc1nnc(Nc2ccccc2)s1,17,87,54*,-3,i,16
COc1ccc2c(c1OC)C(=O)N1c3ccccc3SC21 (configuration not stated),10,105,72*,-10,i,-8
COc1ccc(Cc2cnc(NC(=O)COc3cccc(C(F)(F)F)c3)s2)cc1,.,.,.,.,i,.
CCOc1ccc(-c2nnc3sc(-c4ccccc4OC)nn23)cc1,-7,941*[fluorescence artefact?],7,-27,i,4
CCSc1nnc2c(n1)OC(c1cccc([N+](=O)[O-])c1)Nc1ccccc1-2 (configuration not stated),.,.,.,.,i,.
CCc1ccc2oc(-c3cccc(NC(=O)c4cccnc4)c3)nc2c1,58*,126,32,30,.,23
O=C(Nc1ccc2c(c1)CCC2)c1cc(S(=O)(=O)N2CCCCC2)ccc1Cl,.,.,.,.,i,.
COC(=O)c1ccc(OCC(=O)c2ccc(O)cc2O)cc1,0,104,8,5,i,-2
O=C(Oc1ccc(N2C(=O)CCC2=O)cc1)c1ccco1,-4,103,2,60*,i,4
O=C1CCC(=O)N1c1cccc(-c2nc3ccccc3o2)c1,15,137,6,-4,i,-3
CCc1nc2oc3cc(OC)ccc3c(=O)c2c(=O)n1Cc1ccco1,12,78,-8,37,i,59*
Clc1ccc(OCCSc2ncccn2)cc1,.,91,.,-5,.,-3
O=c1cc(C(F)(F)F)c2sc(N3CCCCC3)nc2[nH]1,-4,105,-11,0,.,1
O=C(Nc1nnc(SCc2ccccc2)s1)c1cc2c(s1)CCCC2,.,162,.,15,.,15
O=C(Nc1cccc2ccccc12)c1sc2cccc(Cl)c2c1Cl,.,.,.,.,i,.
COc1cccc2sc(=NC(=O)c3ccc(S(=O)(=O)N(C)C)cc3)n(C)c12,.,.,.,.,i,.
Cc1cc(C)n(-c2ccc(C(=O)OCn3nnc4ccccc4c3=O)cc2)n1,-16,94,10,3,i,9
CCCCCn1c(=O)[nH]c2cc(C(=O)N3CCN(Cc4ccc5c(c4)OCO5)CC3)ccc2c1=O,.,182,.,-4,.,0
O=S(=O)(NCC(O)COCc1ccco1)c1cccs1 (configuration not stated),-8,90,3,53*[fluorescence artefact?],i,50*
SMILES,RORa activator,ERa SRC1 pot,SF-1 act,ERa coact inh,BAP1 block,ERb SRC1 inh
COCCN1C(=O)C(=O)/C(=C(/O)c2ccc3c(c2)OCCO3)C1c1ccc(C(=O)OC)cc1 (configuration not stated),13,91,14,-7,i,-10
CN1C=CC(=C2C(=O)c3ccccc3C2=O)C=C1,52*,116,16,-15,i,2
O=C(CN1C(=O)CCC1=O)Nc1nc(-c2nc3ccccc3s2)cs1,87*,140,106*,-4,i,-1
CCSc1nnc(Cc2cc(=O)[nH]c(=O)[nH]2)n1-c1cc(C)ccc1C,-13,131,-2,2,i,70*
O=C(Nc1nccs1)c1ccc(COc2ccccc2Br)o1,21,110,60*,-4,i,6
Cn1c(SCc2ccccc2F)nnc1-c1cnccn1,65*,101,44,11,i,2
CCOc1ccccc1NC(=O)c1c(NC(=O)c2ccccc2Cl)sc2c1CCCC2,.,.,.,.,i,.
Cc1cccc(CC(C(=O)O)C(C)C(=O)O)c1 (configuration not stated),.,.,.,.,i,.
COc1ccccc1CNC(=O)c1cnccn1,.,94,.,61*[fluorescence artefact?],.,37
O=C(Nc1ccc2c(c1)CCC2)C1CCCN(c2ncccn2)C1 (configuration not stated),31,119,69*,2,i,0
Cc1ccc2cc(C(c3nnnn3C3CCCC3)N(Cc3ccccc3)Cc3ccco3)c(=O)[nH]c2c1 (configuration not stated),-16,127,-16,2,i,7
CCOC(=O)c1cnn(-c2ccccn2)c1N,53*,102,35,-7,i,-1
O=C(Nc1ccc(S(=O)(=O)N2CCCCCC2)cc1)c1ccco1,63*,129,33,4,i,1
CCOc1[nH]c(/N=C/c2ccco2)c(C#N)c1C#N,-3,72,-8,35,i,60*
Oc1ccc(-c2cn3c(n2)SCC3)cc1,.,114,.,-8,.,67*[fluorescence artefact?]
N#Cc1c(SCC(=O)Nc2nccs2)nc2c(c1-c1ccco1)CCCC2,21,83,8,64*,i,37
O=C(Nc1ccc(OCc2ccccc2)cc1)C1c2ccccc2Oc2ccccc21,.,.,.,.,i,.
CCCCOC(=O)C1=C(C)NC2=C(C(=O)CCC2)C1c1ccc(O)c(OCC)c1 (configuration not stated),.,.,.,.,i,.
Cc1nn(-c2ccccc2)c2sc(C(=O)n3cccn3)cc12,-7,100,16,15,.,8
COc1ccccc1-c1nnc(NC(C)=O)s1,78*,84,14,7,i,5
Cc1ccc(C2=Nn3cnnc3SC2)cc1,.,.,.,.,i,.
COCCNS(=O)(=O)c1ccc2c(c1)C(=O)c1cc(S(=O)(=O)NCCOC)ccc1-2,-23,78,3,-1,.,55*[fluorescence artefact?]
CCN(C(=O)CN1CCCc2ccccc21)c1c(N)n(Cc2ccccc2)c(=O)[nH]c1=O,-21,105,2,-10,i,80*[fluorescence artefact?]
COc1ccc(-n2c(SCC(=O)N3CCCC3)nc3c([nH]c4ccccc43)c2=O)cc1,-8,124,9,87*,i,60*[fluorescence artefact?]
COC(=O)Cc1cc(=O)[nH]c(Nc2nc3ccccc3o2)n1,11,101,1,0,i,-2
COc1cccc2[nH]c3c(N4CCC(C)CC4)ncnc3c12,2,61,1,37,i,50*[fluorescence artefact?]
COc1cccc(=O)c2c(C)n(C)c(C)c12,-21,72,-2,38,i,51*[fluorescence artefact?]
CC(C)Oc1ccc(NC(=O)Oc2ccccc2)cc1,39,123,52*,2,i,-4
Cc1ccc(NC(=O)c2ccc(N(Cc3ccccc3)S(C)(=O)=O)cc2)c(C)c1,.,.,.,.,i,.
CC(C)(C)c1cc(C(C)(C)C)c2nc(-c3ccccc3O)oc2c1O,.,.,.,.,i,.
